# ChEMBL document CHEMBL1154940, “Design, synthesis and biological evaluation of estradiol-chlorambucil hybrids as anticancer agents” (Bioorg Med Chem Lett, 2010)
# Calls of active or inactive are those of the source. The rule behind the calls is not given here.
# Experiments:
# Format in all cases: functional, cell-based
# [1] = test system: MCF7; assay: Anticancer activity against human MCF7 cells assessed as cell survival after 72 hrs by MTT assay
# Summary of the method: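 Estrogen receptor-positive human breast cancer line, tested by MTT cytotoxicity assay with chlorambucil as positive control.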
# [2] = (§1) Anticancer activity against human MDA-MB-436 cells assessed as cell survival after 72 hrs by MTT assay; settings: MDA-MB-436, 72 h
# Summary of the method: (§2)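 Estrogen receptor-negative human breast cancer line, exposed to a range of concentrations for 72 h. MTT read-out is expressed as percent cell survival, with chlorambucil as positive control.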
# [3] = test system: MDA-MB-468; assay: Anticancer activity against human MDA-MB-468 cells assessed as cell survival after 72 hrs by MTT assay
# Summary of the method: (§3)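 Estrogen receptor-negative human breast cancer lines, tested by MTT cytotoxicity assay with chlorambucil as positive control.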
# [4] = test system: MDA-MB-231; assay: Anticancer activity against human MDA-MB-231 cells assessed as cell survival after 72 hrs by MTT assay; summary of the method: as §3
# [5] = test system: MDA-MB-436; assay: as §1; summary of the method: as §2
Compound,Activity [1],IC50 [2] [µM],Activity [3],Activity [4],"IC50 ([4]; MDA-MB-231, 72 h) [µM]",Activity [5]
C[C@]12CC[C@@H]3c4ccc(O)cc4CC[C@H]3[C@@H]1C[C@@](CO)(CCCCNC(=O)CCCc1ccc(N(CCCl)CCCl)cc1)[C@@H]2O,Active,40,Active,Active,,
O=C(O)CCCc1ccc(N(CCCl)CCCl)cc1 [CHLORAMBUCIL],Active,> 160,Active,,> 130,
COC(=O)[C@@]1(CCCCCCNC(=O)CCCc2ccc(N(CCCl)CCCl)cc2)C[C@H]2[C@@H]3CCc4cc(O)ccc4[C@H]3CC[C@]2(C)[C@H]1O,inactive,,inactive,Active,,
C[C@]12CC[C@@H]3c4ccc(O)cc4CC[C@H]3[C@@H]1C[C@@](CO)(CCCCCCCCNC(=O)CCCc1ccc(N(CCCl)CCCl)cc1)[C@@H]2O,Active,,Active,Active,,Active
C[C@]12CC[C@@H]3c4ccc(O)cc4CC[C@H]3[C@@H]1C[C@@](CO)(CCCCCCNC(=O)CCCc1ccc(N(CCCl)CCCl)cc1)[C@@H]2O,Active,,Active,Active,,Active
